Assay results: ChEMBL document CHEMBL4680124, “2-Styryl-4-aminoquinazoline derivatives as potent DNA-cleavage, p53-activation and in vivo effective anticancer agents” (Eur J Med Chem, 2020)

Experiments:
Type in all cases: functional, cell-based
[1] = tested on: T-24; experiment: Cytotoxicity against human T-24 cells […] assessed as reduction in cell viability preincubated for 48 hrs and measured after 4 hrs by MTT assay
[2] = tested on: DU-145; experiment: Cytotoxicity against human DU145 cells expressing mutant type p53 assessed as reduction in cell viability preincubated for 48 hrs and measured after 4 hrs by MTT assay
Outline: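 MTT assay. Cells grown in DMEM (T24, MGC-803, A549, HL-7702), RPMI-1640 (DU145) or DMEM-F12 (PC-3), each with 10% FBS. Exposed to 1.25–20 µM in medium with 1% DMSO for 48 h, then MTT for 4 h. Formazan dissolved in DMSO and read at 570 nm. Five wells per concentration; means ± SD of independent repeats.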

[3] = tested on: A549; experiment: Cytotoxicity against human A549 cells expressing wild type p53 assessed as reduction in cell viability preincubated for 48 hrs and measured after 4 hrs by MTT assay
[4] = tested on: L02; experiment: Cytotoxicity against human HL-7702 cells expressing wild type p53 assessed as reduction in cell viability preincubated for 48 hrs and measured after 4 hrs by MTT assay
[5] = tested on: MGC-803; experiment: Cytotoxicity against human MGC-803 cells expressing mutant type p53 assessed as reduction in cell viability preincubated for 48 hrs and measured after 4 hrs by MTT assay
[6] = tested on: PC-3; experiment: Cytotoxicity against human PC-3 cells assessed as reduction in cell viability preincubated for 48 hrs and measured after 4 hrs by MTT assay

SMILES	IC50 [1] [µM]	IC50 [2] [µM]	IC50 [3] [µM]	IC50 [4] [µM]	IC50 [5] [µM]	IC50 [6] [µM]
Clc1ccc2nc(/C=C/c3ccc4c(c3)OCO4)nc(NCCN3CCOCC3)c2c1	38.3	> 100	> 100	> 100	> 100	> 100
CCN(CC)CCCNc1nc(/C=C/c2ccc(OC)c(OC)c2)nc2ccc(Cl)cc12	3.51	5.35	> 100	5.17	8.42	6.25
NCCCCNc1nc(/C=C/c2ccc3c(c2)OCO3)nc2ccc(Cl)cc12	5.65	50.3	9.82	> 100	10.3	> 100
CN(C)CCNc1nc(/C=C/c2ccc3c(c2)OCO3)nc2ccc(Cl)cc12	9.61	> 100	> 100	> 100	9.46	> 100
COc1ccc(/C=C/c2nc(NCCN3CCCCC3)c3ccccc3n2)cc1OC	10.5	71.6	82.7	19.8	33.2	78.5
CC(C)N(CCNc1nc(/C=C/c2ccc([N+](=O)[O-])cc2)nc2ccc(Cl)cc12)C(C)C	56.6	> 100	> 100	> 100	17.3	> 100
CCN(CC)CCNc1nc(/C=C/c2ccc3c(c2)OCO3)nc2ccccc12	8.68	16.3	46.9	20.7	9.88	33.9
CC(C)N(CCNc1nc(/C=C/c2ccc3c(c2)OCO3)nc2ccc(Cl)cc12)C(C)C	7.46	8.78	> 100	> 100	8.57	10.6
O=[N+]([O-])c1ccc(/C=C/c2nc(NCCN3CCOCC3)c3cc(Cl)ccc3n2)cc1	> 100	> 100	> 100	> 100	> 100	> 100
COc1ccc(/C=C/c2nc(NCCN3CCCCC3)c3cc(Cl)ccc3n2)cc1OC	7.64	17.2	> 100	13.9	13.5	21.2
COc1ccc(/C=C/c2nc(NCCN(C)C)c3ccccc3n2)cc1OC	> 100	> 100	> 100	> 100	> 100	> 100
CCN(CC)CCCNc1nc(/C=C/c2ccc([N+](=O)[O-])cc2)nc2ccccc12	5.42	12.3	> 100	5.3	8.25	15.4
CCN(CC)CCNc1nc(/C=C/c2ccc3c(c2)OCO3)nc2ccc(Cl)cc12	8.17	7.56	> 100	15.9	11.1	14.2
CN(C)CCNc1nc(/C=C/c2ccc([N+](=O)[O-])cc2)nc2ccc(Cl)cc12	6.97	6.76	> 100	71.3	4.68	8.02
CN(C)CCCNc1nc(/C=C/c2ccc3c(c2)OCO3)nc2ccc(Cl)cc12	8.12	> 100	> 100	> 100	17.2	> 100
CCN(CC)CCNc1nc(/C=C/c2ccc(OC)c(OC)c2)nc2ccccc12	30.2	31.4	> 100	> 100	> 100	50.3
CC(C)N(CCNc1nc(/C=C/c2ccc3c(c2)OCO3)nc2ccccc12)C(C)C	17.5	> 100	> 100	21.2	11.3	> 100
C(=C\c1nc(NCCN2CCOCC2)c2ccccc2n1)/c1ccc2c(c1)OCO2	> 100	> 100	> 100	> 100	> 100	> 100
CCN(CC)CCCNc1nc(/C=C/c2ccc(OC)c(OC)c2)nc2ccccc12	> 100	> 100	> 100	> 100	> 100	> 100
CN(C)CCCNc1nc(/C=C/c2ccc3c(c2)OCO3)nc2ccccc12	8.81	25.4	> 100	14.5	14	> 100
CN(C)CCCNc1nc(/C=C/c2ccc([N+](=O)[O-])cc2)nc2ccccc12	9.16	24.4	59.5	21.4	15.7	> 100
